Experimental data reported in ChEMBL document CHEMBL1127368, “Selective kappa-opioid agonists: synthesis and structure-activity relationships of piperidines incorporating on oxo-containing acyl group” (J Med Chem, 1994).

Legend:
Mus musculus [1] = test: Tested for in vivo antinociceptive activity in mouse abdominal constriction assay; assay type: functional; conditions: Abdomen
Outline: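 Mice of 20-35 g. Abdominal constriction induced with phenyl-p-benzoquinone. Ten animals per dose. ED50 with 95% confidence intervals obtained by regression analysis.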

Mus musculus [2] = test: Tested for in vivo antinociceptive activity in mouse tail-flick assay; assay type: functional
Outline: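 Tail-flick antinociception in mice of 20-35 g. Ten animals per dose. ED50 with 95% confidence intervals obtained by probit analysis.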

Mus musculus [3] = test: Tested for in vivo locomotor impairment/sedation in mouse rotarod test; assay type: functional
Outline: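 Locomotor impairment/sedation measured on a rotarod in mice of 20-35 g. Ten animals per dose. ED50 with 95% confidence intervals obtained by regression analysis.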

[4] = target: Kappa-type opioid receptor (Mus musculus, UniProt P33534); test: Evaluated for the binding affinity at kappa receptor
Mu-type opioid receptor = Mu-type opioid receptor (Mus musculus, UniProt P42866); test: Evaluated for the binding affinity at mu receptor
[5] = target: Delta-type opioid receptor (Mus musculus, UniProt P32300); test: Evaluated for the binding affinity at delta receptor
Rattus norvegicus [6] = test: Tested for in vivo antinociceptive activity in rat abdominal constriction; assay type: functional; conditions: Abdomen
Outline: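 Male SD rats, 180-350 g. Abdominal constriction induced with phenyl-p-benzoquinone. Ten animals per dose. ED50 with 95% confidence intervals obtained by probit analysis.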

Rattus norvegicus [7] = test: Tested for in vivo locomotor impairment/sedation in rat rotarod; assay type: functional
Outline: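 Male SD rats, 180-350 g. Trained in six 5-min sessions over 2 days. Rotarod accelerated from 3 to 30 rpm across five sessions. Ten animals per dose. ED50 with 95% confidence intervals obtained by regression analysis.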

[8] = target: Sigma non-opioid intracellular receptor 1 (Mus musculus, UniProt O55242); test: Evaluated for the binding affinity at sigma receptor
Rattus norvegicus [9] = test: Tested for in vivo antinociceptive activity in rat abdominal constriction assay; conditions: Abdomen

Chain of Kappa-type opioid receptor (P33534 whole entry): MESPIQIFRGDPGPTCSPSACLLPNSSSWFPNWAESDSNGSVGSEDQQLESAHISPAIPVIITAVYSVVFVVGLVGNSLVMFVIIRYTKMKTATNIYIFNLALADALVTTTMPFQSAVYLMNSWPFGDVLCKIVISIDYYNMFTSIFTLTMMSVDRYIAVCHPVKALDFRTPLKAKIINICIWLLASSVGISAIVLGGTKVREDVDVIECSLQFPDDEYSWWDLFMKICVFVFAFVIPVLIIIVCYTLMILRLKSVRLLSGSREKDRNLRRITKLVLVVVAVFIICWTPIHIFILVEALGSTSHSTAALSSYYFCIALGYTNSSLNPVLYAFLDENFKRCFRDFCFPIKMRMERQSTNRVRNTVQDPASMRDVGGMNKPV
Chain of Delta-type opioid receptor (P32300 whole entry): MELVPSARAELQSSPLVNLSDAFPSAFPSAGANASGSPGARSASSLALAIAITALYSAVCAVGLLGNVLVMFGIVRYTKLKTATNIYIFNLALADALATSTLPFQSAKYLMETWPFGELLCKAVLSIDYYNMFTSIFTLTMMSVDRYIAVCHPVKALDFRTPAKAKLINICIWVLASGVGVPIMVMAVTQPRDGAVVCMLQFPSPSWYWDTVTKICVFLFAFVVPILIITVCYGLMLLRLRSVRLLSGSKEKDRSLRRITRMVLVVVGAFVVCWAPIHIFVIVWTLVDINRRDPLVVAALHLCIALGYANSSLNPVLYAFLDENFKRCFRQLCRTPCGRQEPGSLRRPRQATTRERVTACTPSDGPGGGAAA
Chain of Sigma non-opioid intracellular receptor 1 (O55242 whole entry): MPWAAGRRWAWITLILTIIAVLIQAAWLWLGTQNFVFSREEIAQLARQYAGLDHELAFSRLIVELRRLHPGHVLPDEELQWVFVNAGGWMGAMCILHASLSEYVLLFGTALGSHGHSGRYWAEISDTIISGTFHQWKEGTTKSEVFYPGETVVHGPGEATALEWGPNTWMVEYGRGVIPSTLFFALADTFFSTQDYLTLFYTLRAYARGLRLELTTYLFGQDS
Chain of Mu-type opioid receptor (P42866 whole entry): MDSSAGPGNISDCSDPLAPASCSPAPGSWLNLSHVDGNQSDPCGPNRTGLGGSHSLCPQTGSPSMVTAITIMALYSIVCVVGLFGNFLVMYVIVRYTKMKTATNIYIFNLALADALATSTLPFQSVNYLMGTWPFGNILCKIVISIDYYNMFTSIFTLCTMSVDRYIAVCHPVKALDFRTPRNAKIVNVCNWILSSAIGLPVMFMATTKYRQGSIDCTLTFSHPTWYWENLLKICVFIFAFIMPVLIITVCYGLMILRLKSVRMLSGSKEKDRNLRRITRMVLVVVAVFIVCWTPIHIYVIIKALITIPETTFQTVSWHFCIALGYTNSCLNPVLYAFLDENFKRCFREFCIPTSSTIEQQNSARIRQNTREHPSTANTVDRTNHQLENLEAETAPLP

SMILES	ED50 (Mus musculus [1]) [µmol/kg]	ED50 (Mus musculus [2]) [µmol/kg]	ED50 (Mus musculus [3]) [µmol/kg]	Ki [4] [nM]	Ki (Mu-type opioid receptor) [nM]	Ki [5] [nM]	ED50 (Rattus norvegicus [6]) [µmol/kg]	ED50 (Rattus norvegicus [7]) [µmol/kg]	Ki [8] [nM]	ED50 (Rattus norvegicus [9]) [µmol/kg]
C=CCN(C)C[C@@H]1CCCCN1C(=O)Cc1ccc2c(c1)CCCC2=O	0.37	3.42	8.66	19.2						
O=C1CCCc2cc(CC(=O)N3CCCC[C@H]3CN3CCCC3)ccc21	0.35	0.59		7.6						
CCCN(C)C[C@@H]1CCCCN1C(=O)Cc1ccc2c(c1)CCCC2=O	0.62	6.81	7.99	22.2						
O=C(Cc1ccc2c(c1)CCCC2)N1CCCC[C@H]1CN1CCCC1	0.57	2.67		0.81						
CC(C)N(C)C[C@@H]1CCCCN1C(=O)Cc1ccc2c(c1)CCCC2=O	0.22	1.2	1.02	4.07						
O=C1CCCc2ccc(CC(=O)N3CCCC[C@H]3CN3CCCC3)cc21	~1	> 3		5.61						
CCN(C)C[C@@H]1CCCCN1C(=O)Cc1ccc2c(c1)CCCC2=O	0.18	1.77	2.3	10.3						
CN(C[C@@H]1CCCCN1C(=O)Cc1ccc2c(c1)CCCC2=O)C1CCCC1	0.55	6.34	10	20						
CCN(CC)C[C@@H]1CCCCN1C(=O)Cc1ccc2c(c1)CCCC2=O	1.2	12.6	23.7	80.3						
CN(C)C[C@@H]1CCCCN1C(=O)Cc1ccc2c(c1)CCCC2=O	0.47	2.15	5.1	47	6790	> 100	0.73	26.5	1210	
CN(C[C@@H]1CCCCN1C(=O)Cc1ccc2c(c1)CCCC2=O)C1CC1	0.4	7.85	13.7	52.1						
CN(CC1CC1)C[C@@H]1CCCCN1C(=O)Cc1ccc2c(c1)CCCC2=O	1.36	16.5	16.6	30.4						
C#CCN(C)C[C@@H]1CCCCN1C(=O)Cc1ccc2c(c1)CCCC2=O	0.16	5.11	4.12	6.24						
O=C1CCCCc2cc(CC(=O)N3CCCC[C@H]3CN3CCCC3)ccc21	> 1.5	> 3		5.44						
CN(C[C@@H]1CCCCN1C(=O)Cc1ccc2c(c1)CCCC2=O)C(C)(C)C		> 30		> 100						
CN(C[C@@H]1CCCCN1C(=O)Cc1ccc2c(c1)CCCC2=O)C1CCC1	0.34	1.45	3.32	34.8						
O=C1CCc2cc(CC(=O)N3CCCC[C@H]3CN3CCCC3)ccc21	> 1.5	> 30		7.93						
O=C1CCCc2sc(CC(=O)N3CCCC[C@H]3CN3CCCC3)cc21	1.41	13.5		6.54						
O=C(Cc1ccc(C(F)(F)F)cc1)N1CCCC[C@H]1CN1CCCC1	0.1	0.32	0.28	0.64			0.11	0.35		
CN1CC[C@]23c4c5ccc(O)c4O[C@H]2[C@@H](O)C=C[C@H]3[C@H]1C5 [MORPHINE]	1.34	9.8								0.86
